The source made the active and inactive calls. The rule behind the calls is not given here.
Columns and labels:
[1] = system: PC-3; assay: Induction of oxidative stress in human PC3 cells assessed as total GSSG levels at 5 uM after 24 hrs by spectrophotometric analysis (reference value: 1.11 +/- 0.12 microg/mg); assay type: functional
[2] = system: L929; assay: Induction of oxidative stress in mouse L929 cells assessed as GSH to GSSG ratio at 5 uM after 24 hrs by spectrophotometric analysis (reference value: 3.55 +/- 0.51 microg/mg); assay type: cell-based; conditions: l929, 24 h
[3] = system: L929; assay: Antiproliferative activity against mouse L929 cells after 72 hrs by MTT assay; assay type: cell-based; conditions: L929, 72 h
Outline: (§1)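 MTT reduction: cancer lines plated at 0.7×10^5 to 0.3×10^6 cells/well, V79 and L929 fibroblasts at 0.5×10^5 cells/well. Compounds in DMSO (0.1%) were given for 24 h at 0.04–40.92 µM or 72 h at 0.04–8.19 µM. Fresh medium with 0.5 mg/mL MTT was added for 3 h, then formazan was dissolved in DMSO and read at 595 nm as % of control. IC50 came from nonlinear regression with 95% CI. Doxorubicin (0.001–1.06 µM) was the positive control. Triplicate, ≥3 repeats.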

[4] = system: SF-295; assay: Induction of oxidative stress in human SF295 cells assessed as GSH to GSSG ratio at 5 uM after 24 hrs by spectrophotometric analysis (reference value: 2.34 +/- 0.56 microg/mg); assay type: functional
[5] = system: SF-295; assay: Induction of oxidative stress in human SF295 cells assessed as total intracellular thiol levels at 5 uM after 24 hrs by spectrophotometric analysis (reference value: 4.51 +/- 0.83 microg/mg); assay type: functional
[6] = system: HCT-116; assay: Induction of lipid peroxidation in human HCT116 cells assessed as increase in MDA levels at 2.5 to 10 uM treated 24 hrs post NAC addition measured after 24 hrs by TBARS assay; assay type: functional, cell-based
Outline: (§2)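 TBARS: cells were exposed 24 h, with or without 24 h prior 5 mM NAC, and lysed in Tris-HCl. Lysate was heated with TCA/0.25 M HCl and 6.7 mg/mL TBA for 15 min at 100 °C, centrifuged, and read at 532 nm. Hydrolyzed tetramethoxypropane served as standard, with values normalized to protein. H2O2 (10 µM) was the positive control. Three independent experiments in triplicate; ANOVA/Tukey.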

[7] = system: SF-295; assay: Induction of oxidative stress in human SF295 cells assessed as GSH to GSSG ratio at 5 uM treated 24 hrs post NAC addition measured after 24 hrs by spectrophotometric analysis (reference value: 2.34 +/- 0.56 microg/mg); assay type: functional
Outline: (§3)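 Cells were pretreated 24 h with 5 mM NAC, then exposed 24 h to test compound at 5 µM. Controls received 0.1% DMSO. Extracts were prepared by sonication and HClO4 precipitation, then neutralized with KOH. Total glutathione was read by DTNB/glutathione reductase/NADPH rate at 412 nm. GSSG was measured after 4-vinylpyridine (0.1%, 1 h, RT) and GSH derived by difference. Values are normalized to protein, triplicates, three independent runs.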

[8] = system: L929; assay: Geno-toxicity in mouse L929 cells assessed as induction of DNA damage at 2.5 to 10 uM after 24 hrs in absence of NAC by alkaline comet assay; assay type: cell-based; conditions: l929, 24 h
Outline: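 Alkaline comet assay after 24 h at 2.5, 5 and 10 µM, with or without 24 h pretreatment with 5 mM NAC. Cells were trypsinized and embedded in 0.75% low-melting agarose, then lysed at pH 10, 4 °C, ≥1 h. DNA was unwound 20 min at pH >13 and electrophoresed 20 min at 25 V, 300 mA (0.86 V/cm), then stained with ethidium bromide. 100 cells (2 slides) were scored in classes 0–4 for a damage index. Mean ± SEM, three independent experiments in triplicate.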

[9] = Selective index, ratio of IC50 for chinese hamster V79 cells to IC50 for human PC3 cells
Outline: (§4)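 Selectivity index is the ratio of the IC50 in a non-cancer murine line (V79 or L929) to the IC50 in the cancer line. […] MTT was 0.5 mg/mL for 3 h, formazan dissolved in DMSO and read at 595 nm as % of control. IC50s were derived by nonlinear regression; triplicate, at least three repeats.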

[10] = system: SF-295; assay: Induction of lipid peroxidation in human SF295 cells assessed as increase in MDA levels at 2.5 to 10 uM treated 24 hrs post NAC addition measured after 24 hrs by TBARS assay; assay type: functional, cell-based; outline: as §2
[11] = system: PC-3; assay: Induction of oxidative stress in human PC3 cells assessed as total GSSG levels at 5 uM treated 24 hrs post NAC addition measured after 24 hrs by spectrophotometric analysis (reference value: 1.11 +/- 0.12 microg/mg); assay type: functional; outline: as §3
[12] = system: SF-295; assay: Induction of oxidative stress in human SF295 cells assessed as total intracellular thiol levels at 5 uM treated 24 hrs post NAC addition measured after 24 hrs by spectrophotometric analysis (reference value: 4.51 +/- 0.83 microg/mg); assay type: functional; outline: as §3
[13] = system: HCT-116; assay: Antiproliferative activity against human HCT116 cells after 72 hrs by MTT assay; assay type: functional, cell-based; conditions: HCT-116, 72 h; outline: as §1
[14] = system: PC-3; assay: Induction of lipid peroxidation in human PC3 cells assessed as increase in MDA levels at 2.5 to 10 uM after 24 hrs in absence of NAC by TBARS assay; assay type: functional, cell-based; outline: as §2
[15] = system: HCT-116; assay: Induction of oxidative stress in human HCT116 cells assessed as total GSSG levels at 5 uM treated 24 hrs post NAC addition measured after 24 hrs by spectrophotometric analysis (reference value: 1.19 +/- 0.37 microg/mg); assay type: functional
[16] = system: PC-3; assay: Induction of oxidative stress in human PC3 cells assessed as GSH to GSSG ratio at 5 uM treated 24 hrs post NAC addition measured after 24 hrs by spectrophotometric analysis (reference value: 2.69 +/- 0.21 microg/mg); assay type: functional; outline: as §3
[17] = Selective index, ratio of IC50 for mouse L929 cells to IC50 for human HCT116 cells; outline: as §4
[18] = system: L929; assay: Induction of oxidative stress in mouse L929 cells assessed as total GSSG levels at 5 uM treated 24 hrs post NAC addition measured after 24 hrs by spectrophotometric analysis (reference value: 1.05 +/- 0.33 microg/mg); assay type: cell-based; conditions: l929, 24 h
[19] = Selective index, ratio of IC50 for mouse L929 cells to IC50 for human MDA-MB-435 cells; outline: as §4
[20] = system: L929; assay: Induction of lipid peroxidation in mouse L929 cells assessed as increase in MDA levels at 2.5 to 10 uM after 24 hrs in absence of NAC by TBARS assay; assay type: cell-based; conditions: l929, 24 h; outline: as §2
[21] = system: L929; assay: Induction of oxidative stress in mouse L929 cells assessed as total GSH levels at 5 uM after 24 hrs by spectrophotometric analysis (reference value: 3.76 +/- 0.51 microg/mg); assay type: cell-based; conditions: l929, 24 h
[22] = system: PC-3; assay: Induction of oxidative stress in human PC3 cells assessed as total GSH levels at 5 uM treated 24 hrs post NAC addition measured after 24 hrs by spectrophotometric analysis (reference value: 3.04 +/- 0.51 microg/mg); assay type: functional; outline: as §3
[23] = system: SF-295; assay: Induction of oxidative stress in human SF295 cells assessed as total GSSG levels at 5 uM treated 24 hrs post NAC addition measured after 24 hrs by spectrophotometric analysis (reference value: 1.31 +/- 0.55 microg/mg); assay type: functional; outline: as §3

Work on `CC1(C)OC2=C(C(=O)C(=O)c3ccccc32)C1n1cc(CNC2=[N+]3C(=C(c4ccccc4)c4ccc(Cl)n4[B-]3(F)F)C=C2)nn1` (stereo not drawn) yielded an Activity [1] of 2.16 µg/mg, an Activity [2] of 0.33 and an IC50 [3] of 0.92 µM. The Activity [4] was 0.39 µg/mg, the Activity [5] was 3.44 µg/mg and the Activity [6] was “inactive”. The Activity [7] was 2.82 µg/mg, the Activity [8] was “Toxic” and the Ratio IC50 [9] was 1.7. For the same compound, the Activity [10] was “inactive”, the Activity [11] was 1.07 µg/mg and the Activity [12] was 4.72 µg/mg. The IC50 [13] was 0.32 µM, the Activity [14] was “Active” and the Activity [15] was 1.38 µg/mg. For the same compound, the Activity [16] was 2.88 µg/mg, the “Ratio IC50” value [17] was 3 and the Activity [18] was 1.24 µg/mg. The Ratio IC50 [19] was 1.1, the Activity [20] was “Toxic” and the Activity [21] was 1.15 µg/mg. The Activity [22] was 3.13 µg/mg and the Activity [23] was 1.21 µg/mg.
